# Many of the other results were omitted from the sample, so hits are more common in it than they were.
# Lung fibro prol = blocks proliferation of human lung fibroblasts; LL 47 human lung fibroblast viability, ATP luminescence; stronger effect = lower value; viability, % at 10 µM; 1.1% of 85,000 active; AID 719;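 active = viability at or below 50% in the single dose screen; inactive = viability above 50%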;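 also: compound exposure lasted 72 h before the ATP readout; 100% = median luminescence of untreated cell-only wells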
#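 Material: human LL 47 lung fibroblast cells; quantity: 1,150 cells/well; medium: IMEM plus 15% FBS; doses: 0.1% DMSO in all compound wells; timing: overnight attachment after seeding, then 72 h compound exposure at 37 °C; detection: CellTiter-Glo luminescence; measure: % viability of median cell-only signal; controls: cell-only wells, no compound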
# bCat KO growth = beta-catenin-lacking colon tumor cell growth suppression. viability, % at 10 µM. HCT116 beta-catenin knockout viability, CellTiter-Glo, 60 h; stronger effect = lower value. 1.5% of 140,000 active;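 active = viability at or under a set limit, the compound median less 4 SD, cut at about 6% in these data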;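 also: 0% = Hyamine 1622 control at 20 µM and 100% = untreated cell control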
# H69AR inhibit = blocks growth of human H69AR lung tumor cells. H69AR lung tumor viability, ATP luminescence, 72 h; stronger effect = lower value. viability, % at 10 µM. 6% of 85,000 active;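 active = viability at or below 40%; inactive = viability above 40%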;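 also: multidrug resistant small cell line overexpressing MRP-1 efflux transporter; 100% = mean luminescence of untreated control wells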
# HUVEC prolif 384 = inhibitors of human endothelial cell proliferation; HUVEC proliferation, CellTiter-Glo luminescence, 72 h; stronger effect = lower value; viability, % at 10 µM (by protocol); 1.1% of 86,000 active; AID 648;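 active = viability at or below 30%; inactive = viability above 30%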;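 also: 100% = median luminescence of DMSO-only cell control wells on each plate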
# HCT116 PTEN-null = growth suppressors of cells with PTEN tumor suppressor deletion; HCT116 PTEN-null viability, CellTiter-Glo, 60 h; stronger effect = lower value; viability, % at 10 µM; 1.2% of 140,000 active; AID 827;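 active = viability at or below a set limit, 4 SD under the median of all tested compounds, cut at about 3.7% in these data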;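 also: PTEN knockout HCT116 line with beta catenin targeted HCT116 as companion control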
# Active calls of the source: *; . = no result shown.
SMILES,Lung fibro prol,bCat KO growth,H69AR inhibit,HUVEC prolif 384,HCT116 PTEN-null
Cc1ccc2nc(NC(=O)CSc3ncnc4c3oc3ccccc34)sc2c1,92,50,26*,35,62
CCOc1ccc(S(=O)(=O)Nc2cccc(OC)c2)cc1,95,74,38*,88,71
Cc1ccc(S/C=C\C(=O)c2ccccc2)cc1,70,13,1.2*,29*,71
CC(=O)Nc1cccc(OCc2ccc(S(=O)(=O)Cc3ccccc3)cc2)c1,.,82,.,.,86
CCOC(=O)c1sc(NCC2CCCO2)nc1C (stereo not drawn),100,97,88,107,96
Cc1ccc(S(=O)(=O)N2CCN(C(=O)COc3ccc(NC(=O)c4ccco4)cc3)CC2)cc1,106,90,37*,88,82
COCCN(C(=O)C(F)(F)F)C(C(=O)NC1CCCCC1)c1ccco1 (stereo not drawn),105,92,93,90,81
COc1ccc(C=C(C(C)=O)C(C)=O)cc1OC,103,111,22*,89,92
CCOC(=O)Cc1c(C)nc2c(-c3cccc(Br)c3)c[nH]n2c1=O,63,13,28*,4.7*,12
Cc1ccccc1-n1c(C)nnc1SCc1cc(=O)oc2ccc3ccccc3c12,.,99,.,.,94
Clc1cccc(-c2ccc(/C=N/n3cnnc3)o2)c1Cl,90,76,106,9.8*,78
CN(C)c1ccc(NC(=O)Nc2ccc3snnc3c2)cc1,103,99,79,93,104
Cc1nn(-c2ccccc2)c(OC(=O)c2cccs2)c1S(=O)(=O)c1ccc([N+](=O)[O-])cc1,100,96,7.9*,88,97
Cn1nc(-c2ccc(Cl)cc2)c2cc(C(=O)NCCCN3CCCC3)sc21,14*,1.5*,0.9*,1.7*,1.7*
COc1ccc2c(COC(=O)CNC(=O)C34CC5CC(CC(C5)C3)C4)cc(=O)oc2c1,.,85,.,.,88
Cc1ccc(S(=O)(=O)n2nc(C)cc2C)cc1,97,102,89,80,95
CCc1c(C(=O)Nc2cc(C)ccc2OC)[nH]c(C)c1C(C)=O,92,78,74,66,82
CCCc1nc2oc(C(=O)c3ccccc3)c(N)c2c2c1COC(C)(C)C2,40*,35,5.7*,47,45
COc1cc2c(O)c3c(c(-c4ccc5c(c4)OCO5)c2cc1OC)C(=O)OC3,11*,2.5*,3.6*,2.6*,2.6*
Cc1c(C(=O)NCCCN2CCOCC2)oc2c1C1(CCC2)SCCS1,.,82,.,.,90
Cc1c(C=O)c(C=O)c(C)n1Cc1ccccc1,48*,10,38*,51,9
CNC(=S)NNC(=O)COc1cccc(C)c1C,.,91,.,.,90
Cc1cccc2[nH]c(-c3ccc(NC(=O)c4ccco4)cc3)nc12,109,88,35*,94,92
Clc1ccc(-c2nnc(-c3ccccc3)c(N3CCSCC3)n2)cc1,.,66,.,.,62
COc1ccc(C2c3ccc4ccccc4c3Oc3ncn(CCN4CCOCC4)c(=N)c32)cc1 (stereo not drawn),3.2*,2.1*,1.9*,2.1*,1.8*
SMILES,Lung fibro prol,bCat KO growth,H69AR inhibit,HUVEC prolif 384,HCT116 PTEN-null
CCCC(=O)NC(=S)Nc1ccc(NC(=O)C(C)C)c(OC)c1,.,100,.,.,106
CCOC(=O)N1CCN(S(=O)(=O)c2ccc(F)cc2)CC1,102,105,104,88,93
COc1ccc(-n2c(N)c(C(=O)NCc3ccco3)c3nc4ccccc4nc32)c(OC)c1,89,67,32*,69,72
Cc1ccc(Cn2ncc(Cl)c(Cl)c2=O)cc1,.,2.7*,.,.,1.7*
Cc1cc(N2CCN(Cc3ccccc3)CC2)n2nc(C)c(-c3ccccc3)c2n1,92,46,19*,77,61
O=C(CCn1c(=S)[nH]c2cc3c(cc2c1=O)OCO3)NCCN1CCCC1,105,.,93,90,.
O=C(Nc1nc2ccc(S(=O)(=O)N3CCCC3)cc2s1)c1ccco1,.,105,.,.,106
Cc1ccc(S(=O)(=O)N2CCN=C2c2ccccc2)cc1C,94,86,99,87,78
O=C(NCc1ccccc1)c1ccc(CN(c2ccccn2)S(=O)(=O)c2ccccc2)cc1,99,97,78,99,90
CC1c2nc3ccccc3n2C(CC(=O)NCc2ccccn2)C(=O)N1Cc1ccccc1 (stereo not drawn),.,103,.,.,106
COCCN(C(=O)CCl)C(C(=O)NC1CCCCC1)c1ccccc1C (stereo not drawn),.,5.2*,.,.,3.2*
O=C(NCCN1CCOCC1)NC1(C(F)(F)F)Oc2ccc(Cl)cc2O1 (stereo not drawn),.,24,.,.,31
Cc1c(C(=O)c2no[n+]([O-])c2C(=O)c2cnn(C)c2C)cnn1C,101,99,1.8*,61,105
CCOc1cc(C(=O)N2CCN(c3ccc(C(C)=O)cc3)CC2)cc(OCC)c1OCC,100,86,38*,93,95
CN(C)C(=O)NC(O)C(Cl)Cl (stereo not drawn),100,91,77,94,87
Cc1cccc2cc(CN(Cc3ccco3)C(c3nnnn3CCc3ccccc3)C(C)C)c(=O)[nH]c12 (stereo not drawn),.,38,66,86,36
COc1ccc(S(=O)(=O)N2CCCC(C(=O)NCc3ccco3)C2)cc1Cl (stereo not drawn),106,91,84,97,92
O=C(N/N=C/c1ccccn1)c1cc(-c2ccc(Cl)cc2)nc2ccccc12,.,3.7*,.,.,3.2*
COc1cc(C(=O)OCC(=O)c2cc(C)n(C)c2C)cc(NC(=O)c2ccco2)c1OC,84,87,11*,27*,88
Cc1ccc(CNc2cc(-c3nn4c(C)nnc4s3)ccc2C)s1,62,92,59,36,98
CCOc1cc(C2Nc3cccc4cccc(c34)N2)ccc1O,98,89,36*,61,94
O=C(CNc1c(Br)cc(Br)cc1Br)NN=C1CCCCC1,.,94,.,.,89
O=c1c2ccccc2sn1-c1ccccc1,.,10,.,.,47
CC(=O)SC(C[N+](=O)[O-])c1cn(C(C)=O)c2ccccc12 (stereo not drawn),2.6*,75,2.3*,101,89
O=C(CSc1nnc(-c2cccc(S(=O)(=O)N3CCCCC3)c2)o1)NCCC1=CCCCC1,108,100,61,80,82
SMILES,Lung fibro prol,bCat KO growth,H69AR inhibit,HUVEC prolif 384,HCT116 PTEN-null
COc1ccc(NC(=O)Cn2nnc(-c3ccccc3N)n2)cc1OC,95,96,79,93,95
O=C(NNC1=C(C(=O)C(F)(F)F)CCC1)c1ccccc1Cl,68,22,51,15*,31
Cc1ccc(NC(=O)CCNS(=O)(=O)c2cc(Br)cnc2N)cc1Cl,.,84,.,.,87
Cc1onc(-c2ccccc2)c1C(=O)N1CCCc2ccccc21,88,96,112,95,102
Cc1cc(N2CCOCC2)n2ncc(-c3ccccc3)c2n1,81,92,28*,77,91
COc1ccc(C(=O)/C=C/c2ccc(F)cc2)c(OC(=O)c2ccc([N+](=O)[O-])cc2)c1,.,7,.,.,3.3*
N#Cc1ccccc1NC(=O)c1ccccc1OCC(=O)Nc1ccc2c(c1)oc1ccccc12,90,.,3.9*,60,.
COc1ccc(CN2C(=O)/C(=C/c3ccncc3)SC2=S)cc1,.,2.5*,.,.,2.0*
O=C(c1cc2c(=O)oc3ccccc3c2s1)N1CCN(c2ncccn2)CC1,93,.,94,99,.
